# According to paper PMC3715055 (Science translational medicine, 2012):
# Tests used:
# SERCA pump [1] = biological target: T1, SERCA pump (Oryctolagus cuniculus, UniProt P04191); test: SERCA pump assay with skeletal muscle microsomes; format: biochemical, rabbit; settings: broken cell microsomal studies
# [2] = system: TSU human bladder cancer cells; test: Clonal survival assay, PSMA-negative TSU cells, 72-hour exposure; format: cell-based; settings: human cancer cell lines (Fig. 3A: TSU)
# How it was run: (§1)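 Clonal survival assays used PSMA-negative TSU bladder and PSMA-positive LNCaP prostate cancer cells exposed to test compounds for 72 hours. IC50 was the concentration inhibiting proliferation by 50%. Assays were run in triplicate and reported as mean ± SE.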
# [3] = system: LNCaP human prostate cancer cells; test: Clonal survival assay, PSMA-positive LNCaP cells, 72-hour exposure; format: cell-based; settings: human cancer cell lines (Fig. 3A: LNCaP)
# How it was run: as §1
# TSU cells = test: Intracellular free calcium in fura-2-loaded TSU cells; format: cell-based, human; settings: PSMA-nonproducing TSU cells
# [4] = Biodistribution in CWR22R-H-bearing castrated mice; format: in vivo, mouse
# How it was run: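 Castrated mice carried CWR22R-H tumours started s.c. from 10 mg minced tumour in Matrigel. Five mice received one 56 mg/kg dose of test compound. Tumour, liver, kidney, skeletal muscle and brain were harvested 5 days later. Test compound and its PSMA cleavage products were measured in tissue by LC-MS. Tumour levels were compared with other tissues by Student's t test.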
# [5] = Biodistribution in MCF-7 tumor-bearing mice; format: in vivo, mouse
# SERCA pump [6] = biological target: T1, SERCA pump; test: Intrinsic fluorescence binding competition on SERCA; settings: intrinsic fluorescent studies
# Fc-PSMA = Fc-PSMA (Homo sapiens, UniProt Q04609); test: PSMA prodrug hydrolysis with Fc-PSMA; format: biochemical; settings: incubation with Fc-PSMA
# Fc-PSMA, sequence (Q04609 44-750 limits assumed): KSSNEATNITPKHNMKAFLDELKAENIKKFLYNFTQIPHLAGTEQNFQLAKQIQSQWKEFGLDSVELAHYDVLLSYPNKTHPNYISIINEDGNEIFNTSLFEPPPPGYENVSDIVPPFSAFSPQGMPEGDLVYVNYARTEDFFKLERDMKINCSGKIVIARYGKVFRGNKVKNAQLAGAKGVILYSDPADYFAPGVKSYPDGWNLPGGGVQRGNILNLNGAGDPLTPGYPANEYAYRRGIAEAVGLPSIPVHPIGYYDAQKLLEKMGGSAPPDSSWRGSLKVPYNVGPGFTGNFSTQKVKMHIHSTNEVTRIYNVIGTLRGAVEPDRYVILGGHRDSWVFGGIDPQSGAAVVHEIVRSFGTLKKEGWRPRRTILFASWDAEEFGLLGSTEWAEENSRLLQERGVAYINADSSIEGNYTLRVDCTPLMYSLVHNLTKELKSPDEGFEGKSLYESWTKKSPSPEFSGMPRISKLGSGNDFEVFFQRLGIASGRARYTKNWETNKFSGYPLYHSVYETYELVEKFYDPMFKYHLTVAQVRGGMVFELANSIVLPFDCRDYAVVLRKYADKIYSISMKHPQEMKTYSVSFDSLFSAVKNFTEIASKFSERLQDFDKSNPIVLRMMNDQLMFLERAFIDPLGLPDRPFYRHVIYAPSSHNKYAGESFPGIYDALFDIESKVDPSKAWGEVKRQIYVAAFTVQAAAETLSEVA
# How it was run: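 Enzyme activity was confirmed beforehand by 3H-NAAG hydrolysis. Aliquots taken over time were analysed by HPLC with 0.1% TFA in water and acetonitrile, 40–100% B over 25 min. Products were identified by co-elution and confirmed by MS. Human plasma and other purified proteases at equimolar level were also tested.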
# [7] = Stability to hydrolysis in human plasma; format: in vitro ADME
# other purified proteases = test: Hydrolysis by other purified proteases; format: biochemical; settings: equimolar concentrations of other proteases
# LNCaP cells = test: Growth inhibition of LNCaP cells with or without PSMA inhibitor PMPA; format: cell-based, human; settings: 48-hour exposure, PMPA 10 μM
# [8] = Dose-finding / maximum tolerated dose in mice; format: in vivo, mouse; settings: for maximally tolerated dose: × 3 doses
# [9] = system: LNCaP human prostate cancer xenografts; test: LNCaP xenograft efficacy in intact mice; format: in vivo, mouse; settings: for treated-to-control tumor volume (T/C) ratio: maximally tolerated dose × 3
# How it was run: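 Six-week-old male nude mice were inoculated in the flank with 2 × 10^6 LNCaP cells in Matrigel. Test compound was given i.v. at 56 mg/kg on days 0, 1 and 2. The docetaxel comparator was dosed on days 0, 2 and 5. Tumour volume was followed for 30 days against untreated mice by Student's t test. T/C was the treated-to-control tumour volume ratio.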
# [10] = system: MDA-PCa2b human prostate cancer xenografts; test: MDA-PCa2b xenograft efficacy in intact mice; format: in vivo, mouse
# How it was run: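 Six-week-old male nude mice carried flank MDA-PCa2b tumours from 2 × 10^6 cells in Matrigel. Test compound was given i.v. at 56 mg/kg on 3 consecutive days. Tumour volume was followed for ≥30 days against untreated controls by Student's t test. Tumours harvested 4 days after the last dose had H&E staining and nuclear AR immunostaining with rabbit polyclonal anti-AR antibody.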
# [11] = system: CWR22R-H human prostate cancer xenografts; test: CWR22R-H xenograft efficacy in castrated mice; format: in vivo, mouse; settings: single 3-day course, 56 mg/kg × 3, out to ≥30 days
# How it was run: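 Castrated mice had CWR22R-H xenografts from s.c. minced tumour (10 mg) in Matrigel. Three consecutive daily i.v. doses of 56 mg/kg were given on days 0, 1 and 2. Tumour volume was followed for ≥30 days against untreated controls by Student's t test. Body weight was recorded.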
# [12] = system: MCF-7 human breast cancer xenografts; test: MCF-7 xenograft efficacy in female nude mice; format: in vivo, mouse; settings: for T/C ratio: day 21
# How it was run: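 Female nude mice with s.c. estrogen pellets carried flank tumours from 2 × 10^6 MCF-7 cells. Mice received one, two or three daily doses of 56 mg/kg test compound. Tumour volume and body weight were followed against untreated controls by Student's t test. Xenografts had histology 6 days after two doses. ER was stained with an ERα mAb. T/C was treated-to-control tumour volume.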
# [13] = system: TSU human bladder cancer xenografts; test: TSU xenograft efficacy; format: in vivo, mouse; settings: more intensive treatment schedule
# [14] = Body weight of xenograft-bearing mice; format: in vivo, mouse; settings: 56 mg/kg × 3, by 5 to 7 days after therapy, baseline by days 14 to 21
# [15] = Single-dose pharmacokinetics in BALB/c mice; format: in vivo, mouse; settings: single dose of 67 mg/kg
# How it was run: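 Wild-type BALB/c mice received a single i.v. dose of 67 mg/kg. Groups of three mice were sampled at time points over 24 hours. Plasma test compound and its 12ADTβAsp cleavage product were quantified by LC-MS/MS. Analysis was noncompartmental, with a semilog regression trend line.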
# [16] = GLP toxicology in cynomolgus monkey; format: in vivo
# How it was run: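 Toxicology was done in cynomolgus monkeys of both sexes at 10 mg/kg, with vehicle-treated controls. Necropsy was on day 33 and examined lymph nodes, spleen and thymus histologically. Splenic/body weight and thymus/body weight ratios were compared with vehicle animals, three per sex.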
# GLP toxicology in rat = format: in vivo
# [17] = Phase 1 clinical trial pharmacokinetics; format: in vivo, human
# How it was run: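 Eighteen advanced cancer patients in a phase 1 dose-escalation trial received a 1-hour i.v. infusion at 1.2 to 40 mg/m2. Serum concentrations were followed over 24 hours. Analysis was noncompartmental. AUC0–∞ used the linear trapezoidal method and t1/2 the log-linear terminal slope. Dose proportionality was assessed from AUC across doses.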
# [18] = Pharmacokinetics in monkey toxicological studies; format: in vivo; settings: serum, intravenous
# How it was run: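 Male and female monkeys received a single 1-hour treatment at 1 to 10 mg/kg. Serum levels of test compound were followed over 24 hours. Analysis was noncompartmental. Terminal half-life came from the terminal slope of a log-linear concentration–time plot.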
# [19] = system: PC-3 human prostate cancer cells; test: Clonal survival of PC-3 cells after repeated exposure; format: cell-based; settings: 11 cycles of repeat exposure and clonal expansion, 500 nM
# [20] = BALB/c mice; cited from earlier work
# [21] = MCF-7, 5 days after single dose of G202 56 mg/kg
# T1 sequence (P04191 whole entry): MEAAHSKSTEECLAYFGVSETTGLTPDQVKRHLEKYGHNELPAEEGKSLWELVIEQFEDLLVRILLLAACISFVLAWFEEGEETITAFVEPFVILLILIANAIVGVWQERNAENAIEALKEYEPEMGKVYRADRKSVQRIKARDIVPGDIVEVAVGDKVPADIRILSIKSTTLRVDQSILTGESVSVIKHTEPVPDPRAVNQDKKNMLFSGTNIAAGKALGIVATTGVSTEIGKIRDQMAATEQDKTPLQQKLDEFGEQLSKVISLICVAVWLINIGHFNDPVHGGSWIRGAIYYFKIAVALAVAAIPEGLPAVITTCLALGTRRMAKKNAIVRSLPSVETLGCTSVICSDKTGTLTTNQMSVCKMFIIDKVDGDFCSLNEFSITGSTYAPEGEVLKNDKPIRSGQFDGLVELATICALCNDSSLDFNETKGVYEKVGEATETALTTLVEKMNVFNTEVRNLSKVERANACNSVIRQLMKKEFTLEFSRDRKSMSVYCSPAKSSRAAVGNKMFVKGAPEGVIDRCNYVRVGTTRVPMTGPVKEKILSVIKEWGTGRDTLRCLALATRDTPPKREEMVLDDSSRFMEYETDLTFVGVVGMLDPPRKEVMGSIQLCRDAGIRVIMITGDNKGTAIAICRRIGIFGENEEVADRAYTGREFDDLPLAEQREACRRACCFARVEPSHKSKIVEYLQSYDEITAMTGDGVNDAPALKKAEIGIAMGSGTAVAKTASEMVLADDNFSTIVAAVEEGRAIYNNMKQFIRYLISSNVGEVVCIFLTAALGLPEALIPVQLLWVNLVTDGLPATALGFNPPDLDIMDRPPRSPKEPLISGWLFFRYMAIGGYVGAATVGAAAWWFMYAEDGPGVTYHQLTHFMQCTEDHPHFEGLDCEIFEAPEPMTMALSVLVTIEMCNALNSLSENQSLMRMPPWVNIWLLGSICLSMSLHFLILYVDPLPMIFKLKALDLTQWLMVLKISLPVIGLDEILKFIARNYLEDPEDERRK
structure (smiles),measurement,setting,value
C/C=C(/C)C(=O)O[C@H]1C(C)=C2[C@H]([C@@H]1OC(=O)CCCCCCC)[C@@](C)(OC(C)=O)C[C@H](OC(=O)CCCCCCCCCCCNC(=O)C[C@H](N)C(=O)O)[C@@]1(O)[C@H]2OC(=O)[C@@]1(C)O [12ADTβAsp],potency at inhibiting the SERCA pump compared with TG,SERCA pump [1],as potent at inhibiting the SERCA pump in broken cell microsomal studies as was TG
same,cytotoxic potency compared with TG,[2],comparable to those of TG
same,cytotoxic potency compared with TG,[3],comparable to those of TG
same,maximal elevation in intracellular Ca2+,TSU cells; 200 nM,up to 400 nM
same,accumulation in tumor tissue,"[4]; 5 days after single dose of G202 56 mg/kg, CWR22R-H tumor",micromolar levels
same,fold higher amount in tumor tissue compared to normal brain,"[4]; CWR22R-H, after G202 56 mg/kg",354 fold
same,fold higher amount in tumor tissue compared to normal kidney,"[4]; CWR22R-H, after G202 56 mg/kg",15 fold
same,fold higher amount in tumors than in kidney,[5]; [21],3.5 fold
same,fold higher amount in tumors than in skeletal muscle,[5]; [21],1.6 fold
same,tumor concentration relative to that in CWR22R-H xenografts,[5]; MCF-7 versus CWR22R-H,1/10
same,binding competition with cyclopiazonic acid (CPA),SERCA pump [6],competitively affect the binding of each other
"C/C=C(/C)C(=O)O[C@H]1C(C)=C2[C@H]([C@@H]1OC(=O)CCCCCCC)[C@@](C)(OC(C)=O)C[C@H](OC(=O)CCCCCCCCCCCNC(=O)C[C@H](N)C(=O)N[C@@H](CCC(=O)N[C@@H](CCC(=O)N[C@@H](CCC(=O)N[C@@H](CCC(=O)O)C(=O)O)C(=O)O)C(=O)O)C(=O)O)[C@@]1(O)[C@H]2OC(=O)[C@@]1(C)O [G202, 12ADTβAsp-GluγGluγGluγGlu]",hydrolysis by PSMA,Fc-PSMA,efficiently hydrolyzed by PSMA
same,stability to hydrolysis in human plasma,[7],completely stable to hydrolysis in human plasma
same,hydrolysis by other purified proteases,other purified proteases,not appreciably hydrolyzed
same,increase in intracellular calcium,TSU cells; 5 mM (25-fold higher concentration),no appreciable increase in intracellular calcium
same,growth inhibition of LNCaP cells on addition of PMPA,LNCaP cells,could be blocked
same,bone marrow toxicity,[8]; mouse toxicology studies,no bone marrow toxicity
same,MTD,"[8]; mouse, in vivo, iv",112 mg/kg
same,mortality of treated animals,[8]; up to three consecutive daily doses of 56 mg/kg (1 μmol/dose),< 10%
same,maximally tolerated single intravenous dose,[8]; wild-type mice,2 μmol/dose
same,TG molar equivalents deliverable systemically compared to TG alone,[8]; without significant host toxicity,> 150 fold
same,maximally tolerated dose,[8],1.0 µmol
same,treated-to-control tumor volume (T/C) ratio,[9],0.15
same,average regression of xenografts,"[9]; single 3-day course, 56 mg/kg × 3, over a 30-day period",~50%
same,androgen receptor (AR) expression in tumors,[10]; 4 days after 56 mg/kg × 3,marked down-regulation of AR expression
same,antitumor effect,"[10]; single 3-day course, 56 mg/kg × 3, out to ≥30 days",Significant antitumor effects
same,antitumor effect,[11],Significant antitumor effects
same,T/C ratio at 3 weeks after treatment,[12]; MCF-7,0.05
same,effect on tumor growth,[12]; single dose 56 mg/kg on 1 day,tumor growth delay
same,T/C ratio,[12]; three consecutive doses of 56 mg/kg,0.06 ± 0.005
same,T/C ratio,[12]; two consecutive doses of 56 mg/kg,0.05 ± 0.006
same,effect on tumor growth,"[12]; two daily doses of 56 mg/kg, out to 30 days, all treated animals",sustained tumor regression
same,estrogen receptor (ER) expression in tumors,"[12]; two doses of 56 mg/kg, nadir 3 days after the last dose",down-regulation of the estrogen receptor
same,T/C ratio at 3 weeks after treatment,[13],0.32
same,maximum body weight loss,[14],about 15%
same,fraction of dose converted in the circulation to 12ADTβAsp,[15],Less than 1%
same,amount detected in the brain,[4]; mouse biodistribution studies,low amounts
same,animals with lymphoid depletion of lymph nodes,[16]; 10 mg/kg,five of six
same,animals with lymphoid depletion of spleen,[16]; 10 mg/kg,five of six
same,increase of splenic ratio,"[16]; female monkeys, 10 mg/kg",25%
same,decrease of splenic/body weight ratio versus vehicle,"[16]; male monkeys, 10 mg/kg",44%
same,decrease of thymus/body weight ratio versus vehicle,"[16]; male monkeys, 10 mg/kg",67%
same,bone marrow toxicity,[16]; monkey toxicology studies,no bone marrow toxicity
same,brain pathology,"[16]; six monkeys, three consecutive doses of 10 mg/kg",within normal limits
same,brain pathology,GLP toxicology in rat; rat pathological studies,lack of toxicity to the brain
same,renal toxicity,GLP toxicology in rat; rat toxicological studies,transient reversible renal toxicity
same,bone marrow toxicity,GLP toxicology in rat; rat toxicology studies,no bone marrow toxicity
same,predicted increase of AUC for a doubling in dose,"[17]; first six dose cohorts, 1.2 to 40 mg/m^2",2.23 fold
same,terminal half-life in patients relative to monkey,[17]; human versus monkey,~1.5 fold
same,half-life,"[17]; human, serum, intravenous",15.1 h
same,half-life,[18],9.7 h
"C/C=C(/C)C(=O)O[C@H]1C(C)=C2[C@H]([C@@H]1OC(=O)CCCCCCC)[C@@](C)(OC(C)=O)C[C@H](OC(=O)CCC)[C@@]1(O)[C@H]2OC(=O)[C@@]1(C)O [TG, thapsigargin]",clonal survival after repeated exposure,[19],no change in clonal survival
same,lethal dose for 100% of the test population (LD100),[20],0.2 mg/kg
"CC(=O)O[C@@]12CO[C@@H]1C[C@H](O)[C@@]1(C)C(=O)[C@H](O)C3=C(C)[C@@H](OC(=O)[C@H](O)[C@@H](NC(=O)OC(C)(C)C)c4ccccc4)C[C@@](O)([C@@H](OC(=O)c4ccccc4)[C@H]21)C3(C)C [docetaxel, reference compound]",maximally tolerated dose,[8],0.39 µmol
same,treated-to-control tumor volume (T/C) ratio,[9],0.63
